Screening results: PubChem BioAssay, The Scripps Research Institute Molecular Screening Center
CHRM5 agonist: CHRM5 agonism in calcium assay | activation, % at 3 µM | CHO-K1 hM5 cells, Fluo-8 calcium fluorescence; 0% DMSO wells, 100% maximal acetylcholine response | 360,000 compounds, 0.19% hits | P08912 | AID 624037;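 active = activation above the run's mean over test compounds plus 3 SD, cut at about 23% in these data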;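 also: signal is peak over basal fluorescence ratio across the kinetic read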
M5 antag: antagonists of human muscarinic M5 receptor (CHRM5) | 360,000 compounds, 0.59% hits | inhibition, % at 3 µM | CHO-hM5 cells, Fluo-8 calcium fluorescence, ACh EC80;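 active = inhibition above a per-plate cutoff, the mean of that plate's test compounds plus 3 SD, cut at about 27% in these data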
M1 PAM: human CHRM1 positive allosteric modulation | activation, % at 3 µM | 360,000 compounds, 0.088% hits | AID 588819 | CHO-K1 hM1, Fluo-8 calcium fluorescence, ACh EC20; 0% = ACh EC20, 100% = maximal ACh; in the data active = activation above about 19%, passing the limit was not always enough
Target sequence (P11229 whole entry, looked up): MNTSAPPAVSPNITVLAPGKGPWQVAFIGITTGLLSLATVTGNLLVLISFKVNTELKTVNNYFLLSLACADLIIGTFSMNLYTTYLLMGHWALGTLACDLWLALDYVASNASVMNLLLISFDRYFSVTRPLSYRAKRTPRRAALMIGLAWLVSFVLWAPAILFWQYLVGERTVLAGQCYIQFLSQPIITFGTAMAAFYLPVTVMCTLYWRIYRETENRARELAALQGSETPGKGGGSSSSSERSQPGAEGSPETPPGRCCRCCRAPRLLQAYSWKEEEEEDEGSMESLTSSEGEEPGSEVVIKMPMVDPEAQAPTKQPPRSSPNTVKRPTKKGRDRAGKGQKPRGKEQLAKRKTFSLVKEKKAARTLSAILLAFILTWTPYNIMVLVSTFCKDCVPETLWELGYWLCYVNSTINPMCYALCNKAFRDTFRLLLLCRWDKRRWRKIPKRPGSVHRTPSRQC
CHRM5 PAM: CHRM5 positive allosteric modulation; AID 624038; activation, % at 3 µM; 360,000 compounds, 0.3% hits; CHO-K1 hM5, Fluo-8 calcium, ACh EC20 PAM; 0% = ACh EC20, 100% = ACh EC100;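 active = activation above the run cutoff, the mean activation of all test compounds plus 3 SD, cut at about 18% in these data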
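System – CHO-K1 hM5 cells · Compound – 3 µM, single dose · Incubation – compound preincubation 140 s before EC20 acetylcholine addition · Technique – Fluo-8 calcium fluorescence · Measure – Max/basal fluorescence ratio as % of EC20–EC100 ACh window · Benchmarks – low control EC20 acetylcholine (0%), high control EC100 acetylcholine (100%) · Replication – singlicate, one well per test compound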
CHRM1 antagonist: blocks human M1 muscarinic receptor; CHO-K1 hM1, Fluo-8 calcium fluorescence, ACh EC80 antagonist; P11229; inhibition, % at 3 µM; 360,000 compounds, 1.3% hits;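 active = percent inhibition above its own plate's cutoff, namely the mean of that plate's compound wells plus 3 SD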;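 also: peak over basal fluorescence ratio during 140 s after agonist addition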
CHRM1 agonist: human M1 muscarinic receptor agonism. CHO-K1 hM1, Fluo-8 calcium fluorescence, agonist mode; 0% DMSO, 100% acetylcholine EC100. activation, % at 3 µM. 360,000 compounds, 0.33% hits;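 active = activation above the run's mean compound activation plus 3 SD, cut at about 16% in these data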;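 also: peak over basal fluorescence ratio within a 140 s kinetic read after compound addition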
A number is an active result; 0 = inactive. An excerpt weighted towards active compounds, which were near 2.2% of everything screened.

SMILES	CHRM5 agonist	M5 antag	M1 PAM	CHRM5 PAM	CHRM1 antagonist	CHRM1 agonist
COc1ccc(-n2c(C)c(C)c3c(NCCCN(C)C)ncnc32)cc1	0	0	0	0	0	0
O=[N+]([O-])c1nn(-c2ccccc2)n(O)c1=NC1CCN(Cc2ccccc2)CC1	0	0	0	0	0	0
Cc1ccc(-n2ncc3c(N4CCN(c5ccccc5)CC4)ncnc32)c(C)c1	0	0	0	0	24	0
Cn1cccc1C1Nc2ccccc2NC2=C1C(=O)CC(C)(C)C2 (configuration not stated)	0	0	0	0	42	0
CC1CCCN(CCCOc2ccc(Br)cc2Cl)C1 (configuration not stated)	0	0	0	0	0	0
O=C(/C=C/c1ccc(F)cc1)NC(=S)NNC(=O)[C@H]1C[C@@H]1c1ccccc1	0	29	0	0	0	49
O=C(O)CC1(CC(=O)Nc2cc(F)ccc2Cl)CCCCC1	0	0	0	0	0	0
CCC(C(=O)NC1CCCCC1)n1c(SCc2cccc(F)c2)nc2ccncc21 (configuration not stated)	0	0	0	0	45	0
CN(C)c1ccc(C(C(=O)NCC2CCCO2)N(Cc2ccccc2)C(=O)c2snc(C(N)=O)c2N)cc1 (configuration not stated)	0	0	0	0	26	0
CCN1CCN(c2c(Cl)cccc2NC(=O)c2ccc([N+](=O)[O-])o2)CC1	0	0	0	0	43	0
O=C(c1cc(-c2ccco2)on1)N1CCc2ccccc2C1	0	0	28	0	0	0
CCOC(=O)C1=C(C)NC(=O)NC1c1ccc(N(C)C)cc1 (configuration not stated)	0	0	0	0	0	0
O=C(CN1C(=O)COc2ccc(S(=O)(=O)N3CCOCC3)cc21)Nc1cccc(Cl)c1	0	0	0	0	0	0
CCn1c(-c2ccc(-c3ccccc3)cc2)c[nH]c1=S	0	0	0	0	48.0	0
Cc1ccc(C(=O)NC(=S)NNC(=O)c2cccc([N+](=O)[O-])c2)cc1	0	0	0	0	0	0
COc1ccc(S(=O)(=O)Nc2ccc3c(c2)C(=O)N([C@H](C)CO)C[C@H](C)[C@@H](CN(C)C(=O)Nc2c(C)noc2C)OCCCC[C@H](C)O3)cc1	0	0	0	0	0	40.1
CCN(CC)CCC#CC1(O)c2ccccc2-c2ccccc21	0	87.1	0	0	99.4	0
Cc1cccc(N2CCN(C(=O)C3CCN(S(=O)(=O)c4cccc5nsnc45)CC3)CC2C)c1 (configuration not stated)	0	0	0	0	25	0
O=C(C1CCN(c2ccc(N3CCOCC3)nn2)CC1)N1CCN(c2ccc(F)cc2)CC1	0	0	0	0	0	0
O=c1[nH]c(-c2ccccc2)nc(CN2CCCCC2)c1O	0	0	29.2	0	0	0
CC(=O)c1ccc(NC(=O)Nc2cccc(Cl)c2)cc1	0	28	0	0	27	0
Cc1cc(N2CCN(C)CC2)nc2ccc(NC(=O)CCC(=O)NCc3ccco3)cc12	0	0	0	0	0	0
CS(=O)(=O)c1ccc2nc(NC(=O)c3ccc(Cn4cc(Br)cn4)o3)sc2c1	0	27.7	0	0	0	0
O=C(CN1C(=O)NC2(CCOc3ccccc32)C1=O)NCCc1ccc(F)cc1 (configuration not stated)	0	0	0	0	0	0
OCC1(Cc2ccccc2)CCN(Cc2ccc(-c3ccco3)cc2)CC1	0	0	0	0	0	0
C[C@H](NC(=O)c1ccccc1)C(=O)N1CCC2(CC1)NCCc1[nH]cnc12	0	0	0	0	0	0
Clc1ccc(OCCCN2CCCC2)cc1Cl	0	0	0	0	38	0
Cc1cccn2c(=O)c3cc(C(=O)NC(C)c4ccccc4)c(=N)n(CCCn4ccnc4)c3nc12 (configuration not stated)	0	0	0	0	0	0
CCOc1ccc(OCC)c(NC(=O)C2CCN(c3cnccn3)CC2)c1	0	0	0	0	0	0
COCc1nnc(NC(=O)c2cc(OC)c(OC)cc2[N+](=O)[O-])s1	0	0	0	0	0	0
